Test results published in ChEMBL document CHEMBL4028901, “Novel Antitubercular 6-Dialkylaminopyrimidine Carboxamides from Phenotypic Whole-Cell High Throughput Screening of a SoftFocus Library: Structure-Activity Relationship and Target Identification Studies” (J Med Chem, 2017).
In brackets after ≈: the same amount, converted by molar mass.

Experiments:
[1] = tested on: Mycobacterium tuberculosis; experiment: Antibacterial activity against cytochrome bd oxidase knockout GFP-fused Mycobacterium tuberculosis H37RvMA grown in GAST/Fe medium measured on day 7 and day 14 post inoculation by fluorescence plate reader assay; type: functional
[2] = tested on: Mycobacterium tuberculosis; experiment: Antibacterial activity against cytochrome bd oxidase knockout GFP-fused Mycobacterium tuberculosis H37RvMA grown in 7H9/GLU/ADC medium measured on day 7 and day 14 post inoculation by fluorescence plate reader assay; type: functional; settings: Mycobacterium tuberculosis, H37RvMA; read-out: MIC99
[3] = Kinetic solubility of the compound in pH 7.4 solution at 10 to 220 uM after 2 hrs by shake flask method; type: physicochemical; settings: buffer, pH 7.4, 2 h, 220 µM
[4] = tested on: Mycobacterium tuberculosis; experiment: Antibacterial activity against Mycobacterium tuberculosis H37RvMA grown in 7H9/ADC medium measured 7 to 14 days post inoculation by broth microdilution method; type: functional
[5] = tested on: Mycobacterium tuberculosis; experiment: Antibacterial activity against Mycobacterium tuberculosis H37RvMA grown in GAST/Fe medium measured 7 to 14 days post inoculation by broth microdilution method; type: functional
Procedure, shortened: (§1)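 H37RvMa grown to OD600 0.6–0.7, diluted 1:100 in GAST/Fe. Compounds two-fold serially diluted from a top concentration of 640 μM, in duplicate. Incubated at 37 °C with humidification.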

[6] = tested on: Vero; experiment: Cytotoxicity against African green monkey Vero cells assessed as reduction in cell viability by MTT assay; type: cell-based; settings: Chlorocebus sabaeus
Procedure, shortened: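 MTT assay in Vero cells, samples in triplicate on one occasion. Stocks at 20 mg/mL in DMSO, diluted in complete medium as 10-fold serial dilutions over 6 concentrations. Emetine used as reference. IC50 derived by non-linear dose-response curve fitting.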

[7] = Kinetic solubility of the compound in fasted-state simulated intestinal fluid at 10 to 220 uM at pH 6.5 after 2 hrs by shake flask method; type: physicochemical; settings: read-out: Kinetic_solubility
Procedure, shortened: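 Miniaturised shake flask. 10 mM DMSO stocks spiked 1:50 into duplicate FaSSIF (pH 6.5), 2% final DMSO. Shaken 2 h at 25 °C, filtered, analysed by HPLC-DAD against calibration standards (10–220 μM).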

[8] = Lipophilicity, log P of the compound at 100 uM at pH 7.4 after 3 hrs by shake-flask method; type: physicochemical; settings: buffer
Procedure, shortened: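 Shake-flask method run in triplicate. A 10 mM stock was spiked into a 1:1 mixture of phosphate buffer (pH 7.4) and n-octanol, then shaken at 1500 rpm on an orbital shaker for 3 h at room temperature.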

[9] = tested on: Mycobacterium tuberculosis; experiment: Antibacterial activity against Mycobacterium tuberculosis […] SAWC1125 grown in middlebrook 7H9 medium measured on day 7 and 14 by MABA assay; type: functional; settings: 168 h
Procedure, shortened: (§2)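 Clinical M. tuberculosis strains tested by broth microdilution in 7H9 medium. On days 7 and 14, Alamar Blue added and plates reincubated 24 h at 37 °C. Colour read by eye (blue means no growth, pink means growth). MIC90 is the lowest concentration with no colour change.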

[10] = tested on: Mycobacterium tuberculosis; experiment: Antibacterial activity against Mycobacterium tuberculosis […] SAWC3933 grown in middlebrook 7H9 medium measured on day 7 and 14 by MABA assay; type: functional; settings: 168 h; procedure, shortened: as §2
[11] = tested on: Mycobacterium tuberculosis; experiment: Antibacterial activity against Mycobacterium tuberculosis […] SAWC3385 grown in middlebrook 7H9 medium measured on day 7 and 14 by MABA assay; type: functional; settings: 168 h; procedure, shortened: as §2
[12] = tested on: Mycobacterium tuberculosis; experiment: Antibacterial activity against Mycobacterium tuberculosis […] SAWC3200 grown in middlebrook 7H9 medium measured on day 7 and 14 by MABA assay; type: functional; settings: 168 h; procedure, shortened: as §2
[13] = tested on: Mycobacterium tuberculosis; experiment: Antibacterial activity against Mycobacterium tuberculosis […] SAWC3388 grown in middlebrook 7H9 medium measured on day 7 and 14 by MABA assay; type: functional; settings: 168 h; procedure, shortened: as §2
[14] = tested on: Mycobacterium tuberculosis; experiment: Antibacterial activity against Mycobacterium tuberculosis […] SAWC3906 grown in middlebrook 7H9 medium measured on day 7 and 14 by MABA assay; type: functional; settings: 168 h; procedure, shortened: as §2
[15] = tested on: Liver; experiment: Metabolic stability in rat liver microsomes assessed as compound remaining at 0.1 uM after 30 mins by LC-MS/MS analysis; type: ADME, microsome; settings: 0.5 h
Procedure, shortened: (§3)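 Compound at 0.1 μM incubated in duplicate with mouse, rat or pooled human liver microsomes (0.4 mg/mL) at 37 °C. Run with and without 1 mM NADPH, sampled at predetermined time points.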

[16] = tested on: Plasma; experiment: Fraction unbound in human plasma at 5 uM pre-incubated for 1 hr by ultra-centrifugation and LC-MS/MS method; type: ADME, cell-free
Procedure, shortened: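 Pooled human plasma spiked to 5 μM and pre-incubated 1 h at 37 °C. Duplicate aliquots ultracentrifuged 4 h at 37 °C; an unspun aliquot served as the total sample. Analyte measured by LC-MS/MS.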

[17] = tested on: Liver; experiment: Metabolic stability in human liver microsomes assessed as compound remaining at 0.1 uM after 30 mins by LC-MS/MS analysis; type: ADME, microsome; settings: 0.5 h; procedure, shortened: as §3
[18] = tested on: Liver; experiment: Metabolic stability in mouse liver microsomes assessed as compound remaining at 0.1 uM after 30 mins by LC-MS/MS analysis; type: ADME, microsome; settings: 0.5 h; procedure, shortened: as §3
[19] = tested on: Mus musculus; experiment: Apparent elimination half life in C57/BL6 mouse at 20 mg/kg, po measured up to 24 hrs post dose by LC-MS/MS analysis; type: ADME, organism-based; settings: in vivo
Procedure, shortened: (§4)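 Male mice, 3 per route, not fasted, free access to water. Oral dose given as aqueous suspension in 0.5% (w/v) hydroxypropyl methylcellulose with 0.4% (v/v) Tween 80. Blood drawn into heparinised tubes at 0.5, 1, 3, 5, 8, 12 and 24 h, kept below -15 °C, protein-precipitated with ice-cold acetonitrile. Quantified by LC-MS/MS against standards made in drug-free mouse blood.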

[20] = tested on: Mus musculus; experiment: Cmax in C57/BL6 mouse at 20 mg/kg, po measured up to 24 hrs post dose by LC-MS/MS analysis; type: ADME, organism-based; design: dose 20 mg/kg, route oral; settings: in vivo; procedure, shortened: as §4
[21] = tested on: Mus musculus; experiment: Tmax in C57/BL6 mouse at 20 mg/kg, po measured up to 24 hrs post dose by LC-MS/MS analysis; type: ADME, organism-based; settings: in vivo; procedure, shortened: as §4
[22] = tested on: Mus musculus; experiment: AUC (0 to infinity) in C57/BL6 mouse at 20 mg/kg, po measured up to 24 hrs post dose by LC-MS/MS analysis; type: ADME, organism-based; design: dose 20 mg/kg, route oral, time infinity; settings: in vivo; procedure, shortened: as §4
[23] = tested on: Mus musculus; experiment: Oral bioavailability in C57/BL6 mouse at 20 mg/kg measured up to 24 hrs post dose by LC-MS/MS analysis; type: ADME, organism-based; settings: in vivo; procedure, shortened: as §4
[24] = tested on: Mus musculus; experiment: Apparent elimination half life in C57/BL6 mouse at 5 mg/kg, iv measured up to 24 hrs post dose by LC-MS/MS analysis; type: ADME, organism-based; settings: in vivo
Procedure, shortened: (§5)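 Male mice, 3 animals, not fasted, given an IV bolus in 10% DMSO, 50% propylene glycol/ethanol (4:1) and 40% polyethylene glycol or water. Blood sampled into heparinised tubes at 0.17, 0.5, 1, 3, 5, 8, 12 and 24 h, stored frozen, precipitated with ice-cold acetonitrile. Measured by LC-MS/MS with internal standards against blood-matrix calibration standards.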

[25] = tested on: Mus musculus; experiment: Volume of distribution in C57/BL6 mouse at 5 mg/kg, iv measured up to 24 hrs post dose by LC-MS/MS analysis; type: ADME, organism-based; settings: in vivo; procedure, shortened: as §5
[26] = tested on: Mus musculus; experiment: AUC (0 to infinity) in C57/BL6 mouse at 5 mg/kg, iv measured up to 24 hrs post dose by LC-MS/MS analysis; type: ADME, organism-based; design: dose 5 mg/kg, route intravenous, time infinity; settings: in vivo; procedure, shortened: as §5
[27] = tested on: Mycobacterium tuberculosis; experiment: Antibacterial activity against wild type Mycobacterium tuberculosis H37Rv grown in GAST/Fe medium measured on day 14 post inoculation by broth microdilution method; type: functional; settings: 336 h; procedure, shortened: as §1
[28] = tested on: Mycobacterium tuberculosis; experiment: Antibacterial activity against Mycobacterium tuberculosis H37Rv grown in middlebrook 7H9 medium measured on day 7 and 14 by MABA assay; type: functional; settings: 168 h

CN(Cc1ccc(C(F)(F)F)cc1)c1cc(C(=O)NC2CCCCC2)ncn1
MIC99 [1]: 12 µM (≈ 4.71 µg/mL)
MIC99 [2]: > 125 µM
Kinetic_solubility [3]: 5 µM

CN(Cc1cccnc1)c1cc(C(=O)Nc2ccccc2)ncn1
MIC99 [1]: 37 µM (≈ 11.8 µg/mL)
MIC99 [2]: 48 µM (≈ 15.3 µg/mL)
Kinetic_solubility [3]: 150 µM

CN(Cc1ccc(C(F)(F)F)nc1)c1cc(C(=O)Nc2nncs2)ncn1
MIC99 [4]: 50 µM (≈ 19.8 µg/mL)
MIC99 [5]: 5 µM (≈ 1.98 µg/mL)
IC50 [6]: 28 µM
solubility kinetic at 2 h [7]: 195 µM (≈ 77.1 µg/mL)
logD at 3 h, 100 µM [8]: 1.4
Kinetic_solubility [3]: 191 µM
MIC90 [9]: 2.5 µM (≈ 0.988 µg/mL)
MIC90 [10]: 10 to 20 µM (≈ 3.95 to 7.91 µg/mL)
MIC90 [11]: 10 µM (≈ 3.95 µg/mL)
MIC90 [12]: 2.5 to 5 µM (≈ 0.988 to 1.98 µg/mL)
MIC90 [13]: 10 µM (≈ 3.95 µg/mL)
MIC90 [14]: 2.5 to 5 µM (≈ 0.988 to 1.98 µg/mL)
Stability [15]: 88%
Fu [16]: 0.32%
Stability [17]: 100%
Stability [18]: 78%
betat1/2(app) [19]: 3 h
Cmax [20]: 10.8 µM
Tmax [21]: 1 h
AUC [22]: 5614 µM·min
F [23]: 67%
betat1/2(app) [24]: 3 h
Vd [25]: 1.7 L/kg
AUC [26]: 2106 µM·min

C[C@H]1COc2c(N3CCN(C)CC3)c(F)cc3c(=O)c(C(=O)O)cn1c23 [LEVOFLOXACIN]
MIC99 [27]: 0.64 µM (≈ 0.231 µg/mL)

NNC(=O)c1ccncc1 [ISONIAZID]
MIC99 [27]: 0.18 µM (≈ 0.0247 µg/mL)

CC(C)Oc1ccc(NC(=O)c2cc(N(C)Cc3ccc(F)cc3)ncn2)cc1
MIC99 [4]: 5 µM (≈ 1.97 µg/mL)
MIC99 [5]: 1.2 µM (≈ 0.473 µg/mL)
IC50 [6]: 254 µM
solubility kinetic at 2 h [7]: < 5 µM
logD at 3 h, 100 µM [8]: 5
MIC99 [27]: 1.25 to 5 µM (≈ 0.493 to 1.97 µg/mL)
MIC90 [28]: 1.25 µM (≈ 0.493 µg/mL)
MIC90 [9]: 2.5 µM (≈ 0.986 µg/mL)
MIC90 [10]: 2.5 µM (≈ 0.986 µg/mL)
MIC90 [11]: 0.31 µM (≈ 0.122 µg/mL)
MIC90 [12]: < 0.08 µM
MIC90 [13]: 0.31 µM (≈ 0.122 µg/mL)
MIC90 [14]: 0.31 µM (≈ 0.122 µg/mL)
Stability [15]: 43%
Fu [16]: 0.04%
Stability [17]: 64%
Stability [18]: 37%

COc1ccc(NC(=O)c2cc(N(C)Cc3cccc(F)c3)ncn2)cc1
MIC99 [4]: 37 µM (≈ 13.6 µg/mL)
MIC99 [5]: 5 µM (≈ 1.83 µg/mL)
IC50 [6]: 272 µM
MIC99 [27]: 2.5 to 5 µM (≈ 0.916 to 1.83 µg/mL)
